According to ChEMBL document CHEMBL1151862, “Quaternary ammonium N,N-dichloroamines as topical, antimicrobial agents” (Bioorg Med Chem Lett, 2009):
≈ marks a conversion by molar mass, not a printed value.

Assays:
Escherichia coli = assay: Antibacterial activity against Escherichia coli ATCC 25922 after 1 hr by CLSI M26-A based method at room temperature; assay type: functional; settings: ATCC 25922, 1 h
How it was run: (§1)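 Minimum bactericidal (bacteria) or fungicidal (C. albicans) concentration was determined by a modified CLSI M26-A method. Isotonic saline at pH 4 replaced Mueller–Hinton broth because chlorine reacts with broth components. Exposure was shortened from 16–20 h at 35 °C to 1 h at room temperature.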

Candida albicans = assay: Antifungal activity against Candida albicans ATCC 10231 after 1 hr by CLSI M26-A based method at room temperature; assay type: functional; settings: ATCC 10231, 1 h; how it was run: as §1
Staphylococcus aureus = assay: Antibacterial activity against Staphylococcus aureus ATCC 29213 after 1 hr by CLSI M26-A based method at room temperature; assay type: functional; settings: ATCC 29213, 1 h; how it was run: as §1
[1] = Stability in saline solution assessed as half life at pH 4; assay type: physicochemical
How it was run: (§2)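 Aqueous half-life is reported in days. Media were saline at pH 4, phosphate at pH 7, and, for some analogs, 0.6% borate buffer at pH 7. Biological testing was limited to analogs with aqueous stability above 24 h at 40 °C.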

[2] = Stability in phosphate buffer assessed as half life at pH 7; assay type: physicochemical; how it was run: as §2
[3] = Stability in water assessed as half life at pH 4 at 40 degC; assay type: physicochemical
[4] = Stability in 0.6% borate buffer assessed as half life at pH 7; assay type: physicochemical; how it was run: as §2

SMILES | MBC (Escherichia coli) | MFC (Candida albicans) | MBC (Staphylococcus aureus) | half-life [1] | half-life [2] | half-life [3] | half-life [4]
CC(C)(CS(=O)(=O)[O-])N(Cl)Cl.[Na+] | 2 µg/mL | 32 µg/mL | 2 µg/mL | > 730 days | > 300 days |  | 
CC(C)(CC(=O)OCCS(=O)(=O)O)N(Cl)Cl |  |  |  |  |  | > 95 days | 
CC(C)(COCCCS(=O)(=O)O)N(Cl)Cl |  |  |  |  |  | 0.104 days | 
CN(CC[N+](C)(C)C)C(=O)CC(C)(C)N(Cl)Cl.[Cl-] | 2 µg/mL | 32 µg/mL | 16 µg/mL | 4 days | 6 days |  | 
CC(C)(C[N+]1(C)CCCCC1)N(Cl)Cl.[Cl-] | 8 µg/mL | 64 µg/mL | 16 µg/mL | > 122 days | 100 days |  | 
Cn1nc[n+](C)c1CC(C)(C)N(Cl)Cl.[Cl-] | 2 µg/mL | 16 µg/mL | 4 µg/mL | 67 days | 5 days |  | 
CC(C)(C[N+](C)(C)C)N(Cl)Cl.[Cl-] | 8 µg/mL | 128 µg/mL | 16 µg/mL | > 325 days | > 396 days |  | 
Cc1nn(C)c(CC(C)(C)N(Cl)Cl)[n+]1C.[Cl-] | 4 µg/mL | 32 µg/mL | 8 µg/mL | 61 days | 4 days |  | 
CC(C)(C[N+](C)(C)CCS(=O)(=O)O)N(Cl)Cl.[Cl-] | 16 µg/mL | 128 µg/mL | 64 µg/mL | > 180 days | 19 days |  | 
Cc1nc(CC(C)(C)N(Cl)Cl)n(CCS(=O)(=O)O)n1 | 4 µg/mL (≈ 12.1 µM) | 64 µg/mL (≈ 193 µM) | 4 µg/mL (≈ 12.1 µM) | 46 days | 50 days |  | 
CC(C)(CC(=O)OCC[N+]1(C)CCCCC1)N(Cl)Cl.[Cl-] | 2 µg/mL |  | 4 µg/mL | > 72 days | 7 days |  | 
C[S+](C)CC(C)(C)N(Cl)Cl.[Cl-] | 4 µg/mL | 128 µg/mL | 8 µg/mL | > 67 days | 1 days |  | 
CC(C)(CNC(=O)CCS(=O)(=O)O)N(Cl)Cl |  |  |  |  |  | 0.5 days | 
CN(CCS(=O)(=O)O)C(=O)CC(C)(C)N(Cl)Cl | 1 µg/mL (≈ 3.26 µM) | 32 µg/mL (≈ 104 µM) | 2 µg/mL (≈ 6.51 µM) | 1 days | 1 days |  | 
CC(C)(Cc1nc(CS(=O)(=O)O)no1)N(Cl)Cl | 4 µg/mL (≈ 13.2 µM) | 16 µg/mL (≈ 52.6 µM) | 2 µg/mL (≈ 6.58 µM) | 106 days | 17 days |  | 
CC(C)(Cc1ncnn1CCS(=O)(=O)O)N(Cl)Cl | 2 µg/mL (≈ 6.31 µM) | 64 µg/mL (≈ 202 µM) | 4 µg/mL (≈ 12.6 µM) | 21 days | 23 days |  | 
CC(C)(CC(=O)NCCS(=O)(=O)O)N(Cl)Cl | 2 µg/mL (≈ 6.82 µM) | 64 µg/mL (≈ 218 µM) | 8 µg/mL (≈ 27.3 µM) | 33 days |  |  | 36 days
CC(=O)N1CC[N+](C)(CC(C)(C)N(Cl)Cl)CC1.[Cl-] | 16 µg/mL | > 1020 µg/mL | 64 µg/mL | 37 days |  |  | 6 days
C[n+]1ccc(CCC(C)(C)N(Cl)Cl)cc1.[Cl-] | 2 µg/mL | 1020 µg/mL | 8 µg/mL | > 60 days |  |  | 20 days
CC(C)(C[N+]1(C)CCOCC1)N(Cl)Cl.[Cl-] |  |  |  | < 1 days | < 1 days |  | 
CC(C)(c1cn(CCS(=O)(=O)O)nn1)N(Cl)Cl | 4 µg/mL (≈ 13.2 µM) | 32 µg/mL (≈ 106 µM) | 8 µg/mL (≈ 26.4 µM) | 10 days | 5 days |  | 
